Results published in ChEMBL document CHEMBL4609977, “Synthesis of natural product-like polyprenylated phenols and quinones: Evaluation of their neuroprotective activities” (Bioorg Med Chem, 2020).

Key:
[1] = biological target: T1, Amine oxidase [flavin-containing] B (Homo sapiens, UniProt P27338); experiment: Mixed inhibition of recombinant human MAO-B expressed in baculovirus infected BTI insect cells at 0.7 to 2.8 uM by Lineweaver-Burk plot analysis
T1 sequence (P27338 whole entry): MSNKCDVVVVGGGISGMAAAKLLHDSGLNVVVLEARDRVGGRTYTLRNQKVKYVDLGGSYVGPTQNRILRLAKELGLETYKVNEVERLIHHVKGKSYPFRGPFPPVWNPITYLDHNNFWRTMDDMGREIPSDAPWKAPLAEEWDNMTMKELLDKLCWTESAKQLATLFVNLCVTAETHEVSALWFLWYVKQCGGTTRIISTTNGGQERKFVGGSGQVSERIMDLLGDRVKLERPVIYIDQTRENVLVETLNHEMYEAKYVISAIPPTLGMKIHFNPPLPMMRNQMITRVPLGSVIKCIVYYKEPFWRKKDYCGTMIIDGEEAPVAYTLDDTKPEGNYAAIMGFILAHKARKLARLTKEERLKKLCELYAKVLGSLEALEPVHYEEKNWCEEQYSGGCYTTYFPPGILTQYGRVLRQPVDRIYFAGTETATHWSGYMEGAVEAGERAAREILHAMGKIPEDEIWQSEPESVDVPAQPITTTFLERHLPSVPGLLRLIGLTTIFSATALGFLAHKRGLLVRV

SH-SY5Y [2] = experiment: Neuroprotective activity against H2O2-induced cytotoxicity in human SH-SY5Y cells assessed as increase in cell viability at 10 uM measured after 24 hrs by MTT assay relative to H2O2-treated control; format: functional
Procedure, shortened: (§1)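 SH-SY5Y cells were seeded at 5.0 × 10⁴ cells/well and given 24 h attachment. Compound (DMSO final <0.5%) and H₂O₂ (final 500 μM) were added together in serum-free E-MEM/F12 and left 24 h at 37 °C, 5% CO₂. Viability was by MTT (5 mg/mL, 24 h, absorbance 595 nm). Luteolin was the positive control. Mean ± SD, n = 3; one-way ANOVA with Dunnett's test against H₂O₂ alone.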

[3] = biological target: T1, Amine oxidase [flavin-containing] B; experiment: (§2) Inhibition of recombinant human MAO-B expressed in baculovirus infected BTI insect cells assessed as reduction in formation of 4-quinolinol at 25 uM using kynuramine as substrate preincubated with substrate for 10 mins followed by enzyme addition and measured after 20 mins by fluorescence based microplate reader assay relative to control
[4] = biological target: T1, Amine oxidase [flavin-containing] B; experiment: Tight-binding competitive inhibition of recombinant human MAO-B expressed in baculovirus infected BTI insect cells at varying substrate concentration and IC50 of compound by tight-binding inhibition based assay
Procedure, shortened: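 For recombinant human MAO-B with kynuramine as substrate (fluorescent 4-quinolinol read-out), IC50 values were determined at different substrate concentrations and then plotted against substrate concentration to assess tight-binding competitive inhibition.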

[5] = biological target: T1, Amine oxidase [flavin-containing] B; experiment: as §2, with “4-quinolinol” for “4-quinolinol at 25 uM”, “assay” for “assay relative to control”
SH-SY5Y [6] = experiment: Cytotoxicity against human SH-SY5Y cells assessed as effect on cell viability at 10 uM measured after 24 hrs by MTT assay; format: cell-based
Procedure, shortened: (§3)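 SH-SY5Y cells (ECACC) were seeded at 5.0 × 10⁴ cells/well and grown 24 h in E-MEM/F12 with 0.3% FBS. Compound in DMSO (final <0.5%) was added in serum-free medium without H₂O₂ and incubated 24 h at 37 °C, 5% CO₂. Viability was read by MTT (5 mg/mL, 24 h, A595). Mean ± SD, n = 3.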

SH-SY5Y [7] = experiment: Neuroprotective activity against H2O2-induced cytotoxicity in human SH-SY5Y cells assessed as increase in cell viability measured after 24 hrs by MTT assay; format: functional, cell-based; procedure, shortened: as §1
[8] = biological target: T1, Amine oxidase [flavin-containing] B; experiment: Mixed inhibition of recombinant human MAO-B expressed in baculovirus infected BTI insect cells at 0.32 to 2.6 uM by Lineweaver-Burk plot analysis
[9] = Solubility of compound at >=25 uM; format: physicochemical
[10] = Cytotoxicity against human SH-SY5Y cells assessed as cell viability at 10 uM measured after 24 hrs by MTT assay relative to control; format: cell-based; conditions: read-out: Activity; procedure, shortened: as §3
[11] = Cytotoxicity against human SH-SY5Y cells assessed as cell viability at 5 uM measured after 24 hrs by MTT assay relative to control; format: cell-based; conditions: read-out: Activity; procedure, shortened: as §3

SMILES	inhibition at 25 µM [3] [%]	IC50 ([5]; read-out: IC50) [µM]	also measured
COc1c(C)c(C/C=C(\C)CCC=C(C)C)c(OC)c(OC)c1OC	38	–	–
CC(C)=CCC/C(C)=C/Cc1c(O)cc(O)c(C=O)c1C	77.4	19.7	–
CC(C)=CCc1c(O)cc(O)c(C(=O)O)c1C	16.3	–	–
COc1cc(C)c(C/C=C(\C)CC/C=C(\C)CCC=C(C)C)c(OC)c1	10.8	–	–
CC(C)=CCC/C(C)=C/CC/C(C)=C/Cc1c(C)c(C=O)c(O)c(C/C=C(\C)CC/C=C(\C)CCC=C(C)C)c1O	48.8	–	solubility [9]: Insoluble; IC50 [5]: Nd(Insoluble)
CC(C)=CCc1c(C)cc(O)c(O)c1O	32.7	–	–
CC(C)=CCC/C(C)=C/CC/C(C)=C/Cc1c(O)cc(O)c(C(=O)O)c1C	49.2	26.5	–
COc1cc(C)c(C/C=C(\C)CCC=C(C)C)c(OC)c1OC	5.9	–	–
CC(C)=CCC/C(C)=C/CC/C(C)=C/Cc1c(O)cc(O)c(C=O)c1C	91.2	2.3	Activity (SH-SY5Y [2]): >20%; Activity (SH-SY5Y [6]): Non-Toxic; Activity (SH-SY5Y [7]): Dose-dependent effect
CC(C)=CCc1c(C)cc(O)cc1O	4.2	–	–
COc1cc(C)c(CC=C(C)C)c(OC)c1	5.4	–	–
COc1c(C)c(C/C=C(\C)CC/C=C(\C)CCC=C(C)C)c(OC)c(OC)c1OC	15.2	–	–
CC(C)=CCC/C(C)=C/Cc1c(C)cc(O)c(O)c1O	88.7	10.5	–
CC(C)=CCC/C(C)=C/CC/C(C)=C/Cc1c(C)cc(O)cc1O	96.4	9.2	viability at 24 h, 10 µM [10]: 60%; viability at 24 h, 5 µM [11]: 63%
CC(C)=CCC/C(C)=C/Cc1c(C)c(C=O)c(O)c(C/C=C(\C)CCC=C(C)C)c1O	48.1	–	solubility [9]: Insoluble; IC50 [5]: Nd(Insoluble)

Further lines, with some results ahead:

inhibition at 25 µM [3] [%]	IC50 ([5]; read-out: IC50) [µM]	SMILES	also measured
93.1	1.3	CC(C)=CCC/C(C)=C/CC/C(C)=C/CC1=C(C)C(=O)C(O)=C(O)C1=O	inhibition (INH) [1]: Active; Activity (SH-SY5Y [2]): >20%; inhibition (INH) [4]: Active; Activity (SH-SY5Y [6]): Non-Toxic; Activity (SH-SY5Y [7]): Dose-dependent effect
7.2	–	COc1c(C)c(CC=C(C)C)c(OC)c(OC)c1OC	–
97.8	1.3	CC(C)=CCC/C(C)=C/CC/C(C)=C/Cc1c(C)cc(O)c(O)c1O	Activity (SH-SY5Y [2]): >20%; inhibition (INH) [8]: Active; inhibition (INH) [4]: Active; Activity (SH-SY5Y [6]): Non-Toxic; Activity (SH-SY5Y [7]): Dose-dependent effect
30.7	–	CC(C)=CCC/C(C)=C/Cc1c(C)cc(O)cc1O	–
34.9	–	COc1cc(C)c(C/C=C(\C)CC/C=C(\C)CCC=C(C)C)c(OC)c1OC	–
84.7	5.5	CC(C)=CCc1c(C)c(C=O)c(O)c(CC=C(C)C)c1O	–
18.6	–	COc1cc(C)c(CC=C(C)C)c(OC)c1OC	–
38.3	–	CC(C)=CCC1=C(C)C(=O)C(O)=C(O)C1=O	–
36.3	–	CC(C)=CCc1c(O)cc(O)c(C=O)c1C	–
31.2	–	CC(C)=CCC/C(C)=C/Cc1c(O)cc(O)c(C(=O)O)c1C	–
92.2	1.4	CC(C)=CCC/C(C)=C/CC1=C(C)C(=O)C(O)=C(O)C1=O	–
